# Target: T1, PMPMEase (EPL, esterase from porcine liver) (Sus scrofa, UniProt Q29550)
# T1 sequence (Q29550 19-566): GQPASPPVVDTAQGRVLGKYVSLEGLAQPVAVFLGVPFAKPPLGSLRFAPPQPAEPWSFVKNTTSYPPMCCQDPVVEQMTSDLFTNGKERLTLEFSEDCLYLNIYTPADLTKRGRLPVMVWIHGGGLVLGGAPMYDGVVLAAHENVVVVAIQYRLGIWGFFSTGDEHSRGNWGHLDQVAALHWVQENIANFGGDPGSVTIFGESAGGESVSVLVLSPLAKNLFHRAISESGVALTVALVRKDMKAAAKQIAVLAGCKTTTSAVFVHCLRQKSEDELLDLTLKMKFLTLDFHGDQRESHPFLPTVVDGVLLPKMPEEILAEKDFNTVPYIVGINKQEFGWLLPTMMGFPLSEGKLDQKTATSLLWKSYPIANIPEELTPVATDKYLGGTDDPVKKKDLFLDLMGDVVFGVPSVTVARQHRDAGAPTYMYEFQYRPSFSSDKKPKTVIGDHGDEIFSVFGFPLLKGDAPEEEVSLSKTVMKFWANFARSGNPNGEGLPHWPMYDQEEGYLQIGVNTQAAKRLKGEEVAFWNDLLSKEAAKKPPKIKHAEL
# Assay: HPLC product assay with UV detection, Michaelis-Menten fit
# Format: biochemical
# Outline: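 Commercial porcine liver esterase (0.1 to 5 µg per assay, depending on substrate) was incubated with varying concentrations of S-alkylated cysteinyl ester substrates in 100 mM Tris-HCl, pH 7.4, with 5% DMSO at 37°C. Reactions were stopped, and acid products were quantified by reversed-phase HPLC at 260 nm (p-nitrobenzoyl substrates) or 214 nm (others). Base-hydrolysed substrate standards supplied the calibration. Km came from a Michaelis-Menten fit.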
row,SMILES,Km [µM]
1,"CCSC[C@H](NC(=O)c1ccc([N+](=O)[O-])cc1)C(=O)OC [L-74, (R)-methyl 2-(4-nitrobenzamido)-3-(ethylthio)propanoate]",505 ± 63
2,"COC(=O)[C@@H](CSC/C=C(\C)CC/C=C(\C)CCC=C(C)C)NC(C)=O [L-69, (S)-methyl 3-((2E,6E)-3,7,11-trimethyldodeca-2,6,10-trienylthio)-2-acetamidopropanoate]",21 ± 4.2
3,"COC(=O)[C@H](CSC/C=C(\C)CC/C=C(\C)CCC=C(C)C)NC(=O)CNC(=O)c1ccc([N+](=O)[O-])cc1 [RD-18, N-(4-Nitrobenzoylglycyl)-S-(trans, trans-farnesyl)cysteine methyl ester]",8.4 ± 0.89
4,"COC(=O)[C@H](CSCC=C(C)C)NC(=O)c1ccc([N+](=O)[O-])cc1 [L-77, (R)-methyl 3-(3-methylbut-2-enylthio)-2-(4-nitrobenzamido) propanoate]",294 ± 25
5,"COC(=O)[C@H](CSC/C=C(\C)CC/C=C(\C)CCC=C(C)C)NC(=O)c1ccc([N+](=O)[O-])cc1 [RD-PNB, (R)-methyl 3-((2E,6E)-3,7,11-trimethyldodeca-2,6,10-trienylthio)-2-(4-nitrobenzamido)propanoate]",29 ± 2.2
6,"COC(=O)[C@H](CSC/C=C(\C)CCC=C(C)C)NC(=O)c1ccc([N+](=O)[O-])cc1 [L-72, (R)-methyl 3-((E)-3,7-dimethylocta-2,6-dienylthio)-2-(4-nitrobenzamido)propanoate]",87 ± 12
7,"COC(=O)[C@@H](CSC/C=C(\C)CC/C=C(\C)CCC=C(C)C)NC(=O)c1ccc([N+](=O)[O-])cc1 [L-70, (S)-methyl 3-((2E,6E)-3,7,11-trimethyldodeca-2,6,10-trienylthio)-2-(4-nitrobenzamido)propanoate]",11 ± 0.9
8,"COC(=O)[C@H](C)NC(=O)c1ccc([N+](=O)[O-])cc1 [L-111, (S)-methyl 2-(4-nitrobenzamido)propanoate]",300 ± 38
9,"CC(C)=CCC/C(C)=C/CC/C(C)=C/CSC[C@H](NC(=O)c1ccc([N+](=O)[O-])cc1)C(=O)OC(C)C [L-75, (R)-isopropyl 3-((2E,6E)-3,7,11-trimethyldodeca-2,6,10-trienylthio)-2-(4-nitrobenzamido)propanoate]",5.9 ± 0.7
10,"COC(=O)CNC(=O)c1ccc([N+](=O)[O-])cc1 [L-102, methyl 2-(4-nitrobenzamido)acetate]",400 ± 115
11,"COC(=O)[C@H](CSCC[C@@H](C)CCC=C(C)C)NC(=O)c1ccc([N+](=O)[O-])cc1 [L-83, (R)-methyl 3-((S)-3,7-dimethyloct-6-enylthio)-2-(4-nitrobenzamido)propanoate]",56 ± 9.6
12,"CCOC(=O)[C@H](CSC/C=C(\C)CC/C=C(\C)CCC=C(C)C)NC(=O)c1ccc([N+](=O)[O-])cc1 [L-76, (R)-ethyl 3-((2E,6E)-3,7,11-trimethyldodeca-2,6,10-trienylthio)-2-(4-nitrobenzamido)propanoate]",11 ± 0.9
13,"COC(=O)[C@H](CSCc1ccccc1)NC(=O)c1ccc([N+](=O)[O-])cc1 [L-93, (R)-methyl 2-(4-nitrobenzamido)-3-(benzylthio)propanoate]",40.5 ± 3.7
14,"COC(=O)[C@H](CSC/C=C(\C)CC/C=C(\C)CC/C=C(\C)CCC=C(C)C)NC(=O)c1ccc([N+](=O)[O-])cc1 [L-80, (R)-methyl 3-((2E,6E,10E)-3,7,11,15-tetramethylhexadeca-2,6,10,14-tetraenylthio)-2-(4-nitrobenzamido) propanoate]",15 ± 2.7
15,"COC(=O)[C@H](CSCCC(C)C)NC(=O)c1ccc([N+](=O)[O-])cc1 [L-81, (R)-methyl 2-(4-nitrobenzamido)-3-(isopentylthio)propanoate]",960 ± 180
16,"COC(=O)[C@H](CSCC[C@H](C)CCC=C(C)C)NC(=O)c1ccc([N+](=O)[O-])cc1 [L-86, (R)-methyl 3-((R)-3,7-dimethyloct-6-enylthio)-2-(4-nitrobenzamido)propanoate]",53 ± 7

# From article PMC2906805 (The open enzyme inhibition journal, 2009)
